Active and inactive are the calls of the source. No cut-off for these calls is given here.
Legend:
Furin = Furin (Homo sapiens, UniProt P09958); assay: Inhibition of recombinant soluble human furin using Phac-Arg-Val-Arg-Arg-AMC fluorogenic substrate
Procedure, shortened: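 Enzyme kinetic assay under standard conditions at pH 7.0, using recombinant soluble human furin and the fluorogenic AMC substrate. Inhibition constants were determined from the kinetics.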

Human orthopneumovirus = assay: Antiviral activity against RSV A2 infected in A549 cells assessed as reduction in plaque formation incubated for 72 hrs upto 10 uM followed by viral infection at MOI of 1 for 1 hr by multicycle replication assay; type: functional, organism-based; conditions: human respiratory syncytial virus, dose microM <=10, time 72.0 hrs
Procedure, shortened: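 A549 human lung cells were inoculated with RSV A2 at MOI 1 for 1 h, washed, then kept with inhibitor at 0.5–10 μM (0.1–2.5 μM for one compound) or without inhibitor. Supernatants were collected at 16, 24, 48 and 72 h post infection. Titres (PFU/mL) were read by plaque assay, mean ± standard deviation, n = 3.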

dengue virus type 2 = assay: Antiviral activity against DENV-2 infected in african green monkey Vero 76 cells assessed as virus titer reduction incubated for 48 hrs by plaque assay; type: functional, organism-based
West Nile virus = assay: Antiviral activity against West Nile virus infected in […] cells assessed as virus titer reduction incubated for 48 hrs by plaque assay; type: functional, organism-based; conditions: Vero 76, 48 h
Procedure, shortened: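 Huh-7 cells infected with dengue virus type 2 (strain 16681) or West Nile virus, then cultured with inhibitor. Supernatants were collected 48 h post-infection and titrated by plaque assay on VeroE6 cells (n = 2, mean ± standard deviation). EC50 was calculated from the titer data.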

[1] = Cytotoxicity against african green monkey Vero 76 cells by Cell Titer Glo assay; type: cell-based; conditions: chlorocebus sabaeus
[2] = Half life in Sprague-Dawley rat at 1 mg/kg, iv; type: ADME, organism-based; conditions: in vivo
Procedure, shortened: (§1)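 Rat pharmacokinetics: single intravenous dose of 1 mg/kg or intraperitoneal dose of 2.5 mg/kg. Plasma inhibitor levels were followed over time, and half-life and total body clearance were derived for each route. Cmax and time to Cmax were also derived after intraperitoneal dosing.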

[3] = Total body clearance in Sprague-Dawley rat at 1 mg/kg, iv; type: ADME, organism-based; conditions: in vivo; procedure, shortened: as §1
[4] = Half life in Sprague-Dawley rat at 2.5 mg/kg, ip; type: ADME, organism-based; conditions: in vivo; procedure, shortened: as §1
[5] = Total body clearance in Sprague-Dawley rat at 2.5 mg/kg, ip; type: ADME, organism-based; conditions: in vivo; procedure, shortened: as §1
[6] = Cmax in Sprague-Dawley rat at 2.5 mg/kg, ip; type: ADME, organism-based; set-up: route intraperitoneal, dose 2.5 mg/kg; conditions: in vivo
Procedure, shortened: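 Rats received a single intraperitoneal dose of 2.5 mg/kg. Plasma drug levels were followed over time, and half-life, total body clearance, and peak plasma concentration with its time were derived from the concentration–time profile.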

[7] = Toxicity in rat assessed as mortality at 1 mg/kg, iv; type: organism-based; conditions: in vivo
[8] = Plasma concentration in Sprague-Dawley rat at 2.5 mg/kg, ip measured after 3 hrs; type: ADME, organism-based
Prothrombin = Prothrombin (Bos taurus, UniProt P00735); assay: Inhibition of bovine thrombin using Tos-Gly-Pro-Arg-AMC as substrate by fluorescence assay
Coagulation factor X = Coagulation factor X (Homo sapiens, UniProt P00742); assay: Inhibition of human factor Xa using Mes-Darg-Pro-Arg-AMC as flurogenic substrate by fluorescence assay
Sequence of Coagulation factor X (P00742 41-179 limits assumed): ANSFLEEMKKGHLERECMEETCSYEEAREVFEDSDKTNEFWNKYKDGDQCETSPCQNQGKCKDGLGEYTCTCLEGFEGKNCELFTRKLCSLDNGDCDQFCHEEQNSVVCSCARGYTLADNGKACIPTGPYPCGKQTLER
Sequence of Coagulation factor X (P00742 235-488 limits assumed): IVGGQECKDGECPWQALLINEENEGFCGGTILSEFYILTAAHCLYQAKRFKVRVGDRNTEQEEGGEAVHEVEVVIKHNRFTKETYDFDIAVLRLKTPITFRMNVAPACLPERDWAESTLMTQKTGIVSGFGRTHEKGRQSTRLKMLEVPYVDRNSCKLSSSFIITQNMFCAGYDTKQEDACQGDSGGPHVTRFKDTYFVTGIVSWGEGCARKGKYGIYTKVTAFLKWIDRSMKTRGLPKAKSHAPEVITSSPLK

Plasminogen = Plasminogen (Homo sapiens, UniProt P00747); assay: Inhibition pf human plasmin using Mes-Darg-Phe-Arg-AMC as substrate by fluorescence assay
Sequence of Plasminogen (P00747 97-580 limits assumed): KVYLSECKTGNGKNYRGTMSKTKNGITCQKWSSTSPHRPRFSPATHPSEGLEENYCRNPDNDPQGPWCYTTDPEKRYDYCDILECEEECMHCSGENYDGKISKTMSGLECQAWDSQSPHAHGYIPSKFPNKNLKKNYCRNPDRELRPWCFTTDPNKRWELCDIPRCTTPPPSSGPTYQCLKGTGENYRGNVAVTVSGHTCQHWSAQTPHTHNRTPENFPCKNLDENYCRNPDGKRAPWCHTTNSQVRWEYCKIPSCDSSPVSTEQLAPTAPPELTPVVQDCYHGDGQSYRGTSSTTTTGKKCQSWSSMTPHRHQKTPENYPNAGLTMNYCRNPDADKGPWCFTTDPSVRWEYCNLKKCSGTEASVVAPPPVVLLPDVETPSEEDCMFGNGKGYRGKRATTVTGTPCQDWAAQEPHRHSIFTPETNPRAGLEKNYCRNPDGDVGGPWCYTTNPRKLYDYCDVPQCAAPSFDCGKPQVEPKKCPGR
Sequence of Plasminogen (P00747 581-810 limits assumed): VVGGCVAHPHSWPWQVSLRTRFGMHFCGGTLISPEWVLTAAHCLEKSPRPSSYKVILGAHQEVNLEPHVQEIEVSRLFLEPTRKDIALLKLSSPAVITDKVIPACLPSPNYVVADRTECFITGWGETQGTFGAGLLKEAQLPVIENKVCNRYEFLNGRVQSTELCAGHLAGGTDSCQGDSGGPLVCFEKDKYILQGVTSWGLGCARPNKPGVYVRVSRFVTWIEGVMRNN

Sequence of Furin (P09958 whole entry): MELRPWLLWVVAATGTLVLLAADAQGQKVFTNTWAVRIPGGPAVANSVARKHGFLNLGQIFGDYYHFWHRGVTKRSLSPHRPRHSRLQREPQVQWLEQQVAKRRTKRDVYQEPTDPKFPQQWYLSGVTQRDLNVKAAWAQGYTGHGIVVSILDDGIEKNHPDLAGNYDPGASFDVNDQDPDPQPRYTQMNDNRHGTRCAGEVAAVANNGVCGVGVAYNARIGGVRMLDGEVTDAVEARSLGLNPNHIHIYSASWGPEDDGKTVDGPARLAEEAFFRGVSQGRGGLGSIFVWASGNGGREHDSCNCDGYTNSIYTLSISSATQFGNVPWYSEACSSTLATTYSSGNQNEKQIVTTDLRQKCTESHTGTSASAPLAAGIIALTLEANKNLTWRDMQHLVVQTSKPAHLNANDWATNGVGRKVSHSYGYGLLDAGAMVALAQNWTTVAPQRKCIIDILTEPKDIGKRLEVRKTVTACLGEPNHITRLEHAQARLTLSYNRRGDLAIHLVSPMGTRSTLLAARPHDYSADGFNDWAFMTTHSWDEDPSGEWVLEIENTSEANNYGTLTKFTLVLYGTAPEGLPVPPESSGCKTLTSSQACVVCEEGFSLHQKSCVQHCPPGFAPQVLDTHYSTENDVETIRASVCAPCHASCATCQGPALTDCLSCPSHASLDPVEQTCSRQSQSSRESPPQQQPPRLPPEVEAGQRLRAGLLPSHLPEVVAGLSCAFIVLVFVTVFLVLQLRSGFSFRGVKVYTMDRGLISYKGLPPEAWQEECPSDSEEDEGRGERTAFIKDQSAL

CC(C)(C)[C@H](NC(=O)[C@H](CCCNC(=N)N)NC(=O)Cc1ccc(CN)cc1)C(=O)N[C@@H](CCONC(=N)N)C(=O)NCc1ccc(C(=N)N)cc1
Ki (Furin): 0.0768 nM

CC(C)(C)[C@H](NC(=O)[C@H](CCONC(=N)N)NC(=O)Cc1ccc(CN)cc1)C(=O)N[C@@H](CCONC(=N)N)C(=O)NCc1ccc(C(=N)N)cc1
Ki (Furin): 0.0342 nM

CC(C)(C)[C@H](NC(=O)[C@H](CCONC(=N)N)NC(=O)Cc1ccc(CNC(=N)N)cc1)C(=O)N[C@@H](CCONC(=N)N)C(=O)NCc1ccc(C(=N)N)cc1
Activity (Human orthopneumovirus): Active | EC50 (dengue virus type 2): 1500 nM | EC50 (West Nile virus): 1460 nM | CC50 [1]: > 50000 nM | half-life [2]: 0.9 h | clearance [3]: 7.37 mL/min/kg | half-life [4]: 1.6 h | CL/F [5]: 4.55 mL/min/kg | Cmax [6]: 3160 ng/mL | Activity [7]: Non-Toxic | concentration at 3 h [8]: > 1000 ng/mL

CC(C)(C)[C@H](NC(=O)[C@H](CCCNC(=N)N)NC(=O)Cc1ccc(CNC(=N)N)cc1)C(=O)N[C@@H](CCCNC(=N)N)C(=O)NCc1ccc(C(=N)N)cc1
Activity (Human orthopneumovirus): Active | EC50 (dengue virus type 2): 760 nM | EC50 (West Nile virus): 910 nM | CC50 [1]: > 50000 nM | Ki (Prothrombin): > 3000 nM | Ki (Coagulation factor X): > 3000 nM | Ki (Plasminogen): > 3000 nM

CC(C)(C)[C@H](NC(=O)[C@H](CCONC(=N)N)NC(=O)Cc1ccc(CN)cc1)C(=O)N[C@@H](CCCCN)C(=O)NCc1ccc(C(=N)N)cc1
Activity (Human orthopneumovirus): inactive

CC(C)(C)[C@H](NC(=O)[C@H](CCCNC(=N)N)NC(=O)Cc1ccc(CNC(=N)N)cc1)C(=O)N[C@@H](CCONC(=N)N)C(=O)NCc1ccc(C(=N)N)cc1
Ki (Furin): 0.0131 nM

CC(C)(C)[C@H](NC(=O)[C@H](CCONC(=N)N)NC(=O)Cc1ccc(CNC(=N)N)cc1)C(=O)N[C@@H](CCCCN)C(=O)NCc1ccc(C(=N)N)cc1
Ki (Furin): 0.0363 nM | Activity (Human orthopneumovirus): Active
